The record followed here is ChEMBL document CHEMBL1649536, “First report of plasmid-mediated quinolone resistance determinant qnrS1 in an Escherichia coli strain of animal origin in Italy” (2009).

In brackets after ≈: the same amount, converted by molar mass. Where only a bound is given, the exact number is not on record here.

Holding throughout (assay type): functional
For test [1], the system named is Escherichia coli. The test is described as follows: Antibacterial activity against Escherichia coli 3963 by Etest method. The essentials: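 Strain 3963 is an E. coli poultry isolate of phylogenetic group D and multilocus sequence type 398. It was picked from 73 poultry isolates with ciprofloxacin MICs of ≥0.125 μg/ml. Resistance categories were assigned by published interpretive criteria.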

Test [2] concerns Escherichia coli. The test is described as follows: Antibacterial activity against Escherichia coli TOP10 by Etest method.
The subject of test [3] is Escherichia coli. The test is described as follows: Antibacterial activity against quinolone-resistant Escherichia coli TOP10-3963 transformant harboring qnrS1 gene by Etest method. The essentials:
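The transformant was made by extracting plasmid DNA from strain 3963 and transforming competent E. coli TOP10. Transformants were selected on LB agar containing 0.06 μg/ml ciprofloxacin and carried both qnrS1 and blaTEM-1.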

The MIC is the lowest concentration that inhibits growth of the organism. In the case of `CCn1cc(C(=O)O)c(=O)c2ccc(C)nc21` [NALIDIXIC ACID], the MIC in the test with Escherichia coli [1] is 16 µg/mL (≈ 68.9 µM); against Escherichia coli [2] it was 2 µg/mL (≈ 8.61 µM); against Escherichia coli [3] it was 6 µg/mL (≈ 25.8 µM).
Turning to `CO/N=C(\C(=O)N[C@@H]1C(=O)N2C(C(=O)O)=C(COC(C)=O)CS[C@H]12)c1csc(N)n1` [CEFOTAXIME], the MIC is 0.047 µg/mL (≈ 0.103 µM) in the test with Escherichia coli [1], 0.064 µg/mL (≈ 0.141 µM) with Escherichia coli [2] and 0.064 µg/mL (≈ 0.141 µM) with Escherichia coli [3].
Take `O=C(O)c1cn(C2CC2)c2cc(N3CCNCC3)c(F)cc2c1=O` [CIPROFLOXACIN]: in the test with Escherichia coli [1], the MIC was determined as 0.38 µg/mL (≈ 1.15 µM).
For `CO/N=C(\C(=O)N[C@@H]1C(=O)N2C(C(=O)O)=C(CSc3nc(=O)c(O)nn3C)CS[C@H]12)c1csc(N)n1` [CEFTRIAXONE], the MIC in the test on Escherichia coli [1] was determined as 0.032 µg/mL (≈ 0.0577 µM); in the test with Escherichia coli [2], 0.064 µg/mL (≈ 0.115 µM); against Escherichia coli [3], 0.094 µg/mL (≈ 0.169 µM).
The corresponding values for `CCN1CCN(c2cc3c(cc2F)c(=O)c(C(=O)O)cn3C2CC2)CC1` [ENROFLOXACIN] are 2 µg/mL (≈ 5.56 µM), 0.08 µg/mL (≈ 0.223 µM) and 0.5 µg/mL (≈ 1.39 µM).
With `C[C@H]1COc2c(N3CCN(C)CC3)c(F)cc3c(=O)c(C(=O)O)cn1c23.C[C@H]1COc2c(N3CCN(C)CC3)c(F)cc3c(=O)c(C(=O)O)cn1c23.O` [LEVOFLOXACIN], the MIC against Escherichia coli [2] is 0.006 µg/mL; against Escherichia coli [3], 0.25 µg/mL.
In the case of `CC1(C)S[C@@H]2[C@H](NC(=O)[C@H](N)c3ccccc3)C(=O)N2[C@H]1C(=O)O` [AMPICILLIN], the results for the MIC with Escherichia coli [1], against Escherichia coli [2] and against Escherichia coli [3] were not below 256 µg/mL, 6 µg/mL (≈ 17.2 µM) and not below 256 µg/mL, respectively.
